Experimental data published in ChEMBL document CHEMBL2010650, “Synthetic N-alkylated iminosugars as new potential immunosuppressive agents” (ACS Med Chem Lett, 2011).
Active and inactive are the calls of the source. No cut-off for these calls is given here.

How the values were obtained:
Splenocyte [1] = assay: Immunosuppressive activity in BALB/c mouse splenocytes assessed as reduction in concanavalin-A-induced IFN-gamma production at 30 uM after 48 hrs by ELISA; format: functional; set-up: scale not given: the % may be the effect or the level left
Summary of the method: (§1)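 Splenocytes induced with 2.5 μg/mL Con A, co-incubated with compound 48 h at 37 °C, 5% CO₂. Culture supernatant assayed for IFN-γ or IL-4 by mouse ELISA kit. Reduction is relative to Con A-only control, with CsA 1 μM as positive control.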

[2] = Immunosuppressive activity in BALB/c mouse splenocytes assessed as inhibition of concanavalin-A-induced cell proliferation at 30 uM after 48 hrs by MTT assay; format: functional; conditions: Splenocyte
Summary of the method: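 Mouse splenocytes stimulated with Con A at 2.5 μg/mL, incubated with compound at 37 °C, 5% CO₂ for 48 h. Proliferation read by MTT assay. Con A-treated cells serve as control, CsA (1 μM) as positive control. Inhibition is expressed relative to control, as means ± SEM.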

Th1 = assay: Immunosuppressive activity in Th1 cells assessed as reduction of IFNgamma production; format: functional, cell-based
Splenocyte [3] = assay: Immunosuppressive activity in BALB/c mouse splenocytes assessed as reduction in concanavalin-A-induced IL4 production at 30 uM after 48 hrs by ELISA; format: functional; set-up: scale not given: the % may be the effect or the level left; summary of the method: as §1
Mus musculus [4] = species: Mus musculus; assay: Toxicity in C57BL/6 mouse transplanted with trunk skin of BALB/c mouse assessed as mortality; format: organism-based; conditions: in vivo
Th2 = assay: Immunosuppressive activity in Th2 cells assessed as reduction of IL-4 production; format: functional, cell-based
Mus musculus [5] = assay: Immunosuppressive activity in C57BL/6 mouse transplanted with trunk skin of BALB/c mouse assessed as increase of allograft mean survival time at 50 umol/kg, sc (reference value: 11.25 +/- 1.83 days); format: functional
[6] = Toxicity in subcutaneously dosed C57BL/6 mouse transplanted with trunk skin of BALB/c mouse; format: organism-based; conditions: in vivo, sc
Splenocyte [7] = assay: Immunosuppressive activity in BALB/c mouse splenocytes assessed as reduction in concanavalin-A-induced IFN-gamma production at 1 uM after 48 hrs by ELISA; format: functional; set-up: scale not given: the % may be the effect or the level left; summary of the method: as §1
Splenocyte [8] = assay: Immunosuppressive activity in BALB/c mouse splenocytes assessed as reduction in concanavalin-A-induced IL4 production at 1 uM after 48 hrs by ELISA; format: functional; set-up: scale not given: the % may be the effect or the level left; summary of the method: as §1

Structure (SMILES)	Activity (Splenocyte [1]) [%]	inhibition at 30 µM [2] [%]	Activity (Th1)	Activity (Splenocyte [3]) [%]	Activity (Mus musculus [4])	Activity (Th2)	MST (Mus musculus [5]) [days]	LD50 [6] [mg/kg]	Activity (Splenocyte [7]) [%]	Activity (Splenocyte [8]) [%]
CCCCCCCCN1C[C@@H](O)[C@H](O)[C@@H](O)C1	40.3	27.1	Active	8.7	–	–	–	–	–	–
CCCCCCCCCCN1C[C@@H](O)[C@H](O)[C@@H](O)C1	89.1	45.9	Active	60.9	Non-toxic	Active	14.71	–	–	–
CCCCCCCCCCN1C[C@@H](O)C(O)[C@H](O)C1	75	59	Active	85.6	Non-toxic	Active	15.2	–	–	–
CCCCCCCCCCN1C[C@@H](O)[C@@H](O)C1	94.7	61	Active	88.6	Non-toxic	Active	15.6	392	–	–
CCCCCCCCCCN1C[C@H](O)[C@@H](O)[C@@H](O)C1=O	–	< 40	–	–	–	–	–	–	–	–
CCCCCCCCCCN1C[C@H](O)C(O)[C@@H](O)C1	78.1	57.2	Active	95.7	Non-toxic	Active	14.14	–	–	–
CCCCCCCCCCN1C[C@H](O)[C@H](O)C1=O	–	< 40	–	–	–	–	–	–	–	–
CCCCCCCCCCN1C[C@@H](O)[C@@H](O)[C@H](O)C1=O	–	< 40	–	–	–	–	–	–	–	–
CCCCCCCCCCN1C[C@H](O)[C@@H](O)[C@H](O)C1=O	–	< 40	–	–	–	–	–	–	–	–
C/C=C/C[C@@H](C)[C@@H](O)[C@H]1C(=O)N[C@@H](CC)C(=O)N(C)CC(=O)N(C)[C@@H](CC(C)C)C(=O)N[C@@H](C(C)C)C(=O)N(C)[C@@H](CC(C)C)C(=O)N[C@@H](C)C(=O)N[C@H](C)C(=O)N(C)[C@@H](CC(C)C)C(=O)N(C)[C@@H](CC(C)C)C(=O)N(C)[C@@H](C(C)C)C(=O)N1C [CYCLOSPORINE]	–	–	–	–	–	–	–	–	97.1	96.8
